Screens as filed in PubChem.
Only some compounds are listed: those with a hit (about 27% of all), similar ones and a draw of the others.
CYP2C19 inh: human CYP2C19 inhibition; inhibition, % at 5 µM; 96,000 tested, 21% active; CYP2C19 Supersomes, luciferin-H EGE luminescence, 30 min; P33261;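 active means CYP2C19 inhibition above a set limit at 5 µM in the primary screen, cut at about 50% in these data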;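 further: plate controls were negative control wells for no effect and 2.5 mM tranylcypromine positive control for full effect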
CYP2C9 inhib: inhibitors of human CYP2C9. P11712. CYP2C9 Supersomes, luciferin-H conversion, luminescence. inhibition, % at 5 µM. 96,000 tested, 20% active;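 active means blocking of liver enzyme CYP2C9 beyond about 50% at 5 µM, limit read from the data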
Cav32 inh: inhibitors of human Cav3.2 T-type calcium channel | O95180 | Cav3.2-expressing cells, Fluo-4 calcium fluorescence FDSS; stronger effect = lower value | B-score at 10 µM | 100,000 tested, 4% active | AID 449739;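 active means single-dose well whose peak fluorescence ratio is a statistical outlier from its plate by either plate-standardised score or position-corrected B-score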
Target sequence (O95180 whole entry, looked up): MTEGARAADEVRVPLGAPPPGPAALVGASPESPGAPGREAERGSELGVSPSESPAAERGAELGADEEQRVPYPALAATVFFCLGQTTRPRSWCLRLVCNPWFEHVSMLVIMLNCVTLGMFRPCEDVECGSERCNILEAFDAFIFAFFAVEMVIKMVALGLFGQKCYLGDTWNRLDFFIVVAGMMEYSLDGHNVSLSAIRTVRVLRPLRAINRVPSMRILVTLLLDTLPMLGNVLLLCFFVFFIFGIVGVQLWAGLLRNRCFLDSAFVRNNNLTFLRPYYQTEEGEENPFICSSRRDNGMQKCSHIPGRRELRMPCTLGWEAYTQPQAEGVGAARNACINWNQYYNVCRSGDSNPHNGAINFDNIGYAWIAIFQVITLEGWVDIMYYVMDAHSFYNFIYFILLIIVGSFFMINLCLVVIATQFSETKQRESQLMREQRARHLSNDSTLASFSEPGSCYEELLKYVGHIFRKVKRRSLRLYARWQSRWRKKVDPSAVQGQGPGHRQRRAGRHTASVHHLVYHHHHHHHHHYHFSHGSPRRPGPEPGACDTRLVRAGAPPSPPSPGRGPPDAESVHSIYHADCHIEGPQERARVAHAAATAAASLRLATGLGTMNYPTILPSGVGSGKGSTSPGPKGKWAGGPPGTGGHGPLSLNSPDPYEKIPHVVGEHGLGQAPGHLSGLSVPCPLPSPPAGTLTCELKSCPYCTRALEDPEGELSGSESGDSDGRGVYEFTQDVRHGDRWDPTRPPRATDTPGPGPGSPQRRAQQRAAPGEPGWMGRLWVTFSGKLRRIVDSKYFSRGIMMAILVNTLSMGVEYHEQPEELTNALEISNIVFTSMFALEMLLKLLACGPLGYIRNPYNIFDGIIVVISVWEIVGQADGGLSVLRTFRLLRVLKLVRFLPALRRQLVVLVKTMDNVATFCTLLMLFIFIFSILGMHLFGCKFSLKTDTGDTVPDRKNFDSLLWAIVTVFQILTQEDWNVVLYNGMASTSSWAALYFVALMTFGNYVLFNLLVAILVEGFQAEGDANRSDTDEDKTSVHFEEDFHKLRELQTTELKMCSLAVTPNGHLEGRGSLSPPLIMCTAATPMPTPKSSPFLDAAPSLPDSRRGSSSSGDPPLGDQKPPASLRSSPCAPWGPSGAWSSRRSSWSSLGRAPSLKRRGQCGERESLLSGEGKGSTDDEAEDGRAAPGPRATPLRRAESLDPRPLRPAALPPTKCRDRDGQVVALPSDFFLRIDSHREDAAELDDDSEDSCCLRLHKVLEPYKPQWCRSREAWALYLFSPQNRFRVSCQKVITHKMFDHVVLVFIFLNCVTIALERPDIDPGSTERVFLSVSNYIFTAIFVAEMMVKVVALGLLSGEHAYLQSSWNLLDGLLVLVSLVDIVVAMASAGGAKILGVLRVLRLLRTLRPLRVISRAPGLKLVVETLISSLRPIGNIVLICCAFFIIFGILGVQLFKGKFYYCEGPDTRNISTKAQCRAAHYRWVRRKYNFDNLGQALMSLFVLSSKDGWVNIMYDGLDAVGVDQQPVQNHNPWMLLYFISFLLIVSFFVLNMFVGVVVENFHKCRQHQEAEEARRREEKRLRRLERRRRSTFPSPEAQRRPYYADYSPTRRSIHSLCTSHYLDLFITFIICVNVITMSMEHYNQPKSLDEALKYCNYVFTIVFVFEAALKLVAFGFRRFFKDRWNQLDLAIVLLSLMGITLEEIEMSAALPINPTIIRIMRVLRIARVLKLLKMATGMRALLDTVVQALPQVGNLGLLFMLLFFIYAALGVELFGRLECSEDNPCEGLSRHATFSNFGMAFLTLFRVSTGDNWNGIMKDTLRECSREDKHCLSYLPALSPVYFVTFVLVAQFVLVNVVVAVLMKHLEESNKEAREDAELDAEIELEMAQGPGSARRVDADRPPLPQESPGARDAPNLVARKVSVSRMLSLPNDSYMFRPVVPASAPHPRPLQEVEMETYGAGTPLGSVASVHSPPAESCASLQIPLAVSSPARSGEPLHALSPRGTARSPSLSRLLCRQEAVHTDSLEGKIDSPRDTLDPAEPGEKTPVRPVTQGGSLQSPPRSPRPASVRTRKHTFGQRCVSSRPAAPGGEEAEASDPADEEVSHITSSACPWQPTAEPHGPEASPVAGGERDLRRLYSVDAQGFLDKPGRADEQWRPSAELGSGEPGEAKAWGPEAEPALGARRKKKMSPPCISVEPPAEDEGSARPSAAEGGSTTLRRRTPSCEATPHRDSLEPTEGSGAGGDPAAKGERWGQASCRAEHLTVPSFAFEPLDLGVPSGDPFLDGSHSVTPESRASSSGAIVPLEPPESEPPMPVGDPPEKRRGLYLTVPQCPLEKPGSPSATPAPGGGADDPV
HIV Rev-RRE inh: inhibitors of HIV-1 Rev-RRE RNA interaction | AID 704 | 97,000 tested, 0.79% active | Rev peptide-RRE RNA binding, FRET | inhibition, % at 8 µM;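 active means inhibition above the screen-wide mean plus 3 SD, cut at about 35% in these data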;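 further: 0% = median DMSO wells and 100% = median Neomycin B control wells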
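Test system: Cy5-tagged RRE RNA duplex with fluorescein-tagged Rev peptide | Read-out: % inhibition of FRET ratio versus controls | Probe or stimulus: Labelled Rev peptide | Incubation: 5 min RNA-compound premix plus 15 min binding step, 25 °C | Technique: FRET fluorescence readout | Benchmarks: DMSO low control, neomycin B high control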
CYP2C9 activ: increases human cytochrome P450 2C9 activity | activation factor at 5 µM | recombinant CYP2C9, luciferin-H conversion, luminescence; stronger effect = higher value; factor 1 = untreated enzyme, 0 = blocked | 96,000 tested, 1.4% active | AID 1024;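 active means activation factor of 2 or more for CYP2C9 at a 5 µM dose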;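 further: 0 = sulfaphenazole-blocked wells and 1 = vehicle-only wells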
CYP2C19 activ: activators of human cytochrome P450 2C19; P33261; recombinant CYP2C19, luciferin-H EGE luminescence; stronger effect = higher value; 0 = fully inhibited enzyme, 1 = untreated enzyme; activation factor at 5 µM; 96,000 tested, under 10 active;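 active means activation factor of at least 2 at 5 µM in the primary screen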;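 further: 0 = wells with 2.5 mM tranylcypromine and 1 = vehicle-only wells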
Numbers without * were called inactive; x = no result shown.

SMILES | CYP2C19 inh | CYP2C9 inhib | Cav32 inh | HIV Rev-RRE inh | CYP2C9 activ | CYP2C19 activ
O=[N+]([O-])c1nn(-c2ccccc2)n(O)c1=NCc1ccc2c(c1)OCO2 | 77* | 53* | -3.3 | -3 | 0.5 | 0.2
Cc1cc(C)n(CCn2nc(C)cc2C)n1 | 40 | 1 | 0.41 | 3 | 1 | 0.6
CCN(CC)NC(=S)Nc1ccccc1 | 28 | -15 | -2.9 | 7 | 1.2 | 0.7
O=C(C1CCCN(Cc2ccccc2)C1)N1CCCCC1 (configuration not stated) | -6 | 4 | -0.35 | 14 | 1 | 1.1
Cc1nn(Cc2c(F)c(F)c(F)c(F)c2F)c(C)c1NC(=O)c1c([N+](=O)[O-])cnn1C | 16 | 2 | -0.72 | 2 | 1 | 0.8
CCN(CC)C(=O)c1cnn(-c2ccccc2)c1NC(=O)c1ccccc1F | x | x | 0.83 | -1 | x | x
CCCc1nnc(NC(=O)Cn2c(=O)sc3ccccc32)s1 | 64* | 75* | 0.66 | -1 | 0.3 | 0.4
CC1CCN(S(=O)(=O)c2ccc(NC(=O)CCN3C(=O)c4ccccc4C3=O)cc2)CC1 | 62* | 94* | -2.5 | 9 | 0.1 | 0.4
CCCCn1ccnc1C(=O)c1cc(S(=O)(=O)N2CCOCC2)ccc1C | 60* | 69* | -2.4 | 8 | 0.3 | 0.4
Cc1ccc(C(=O)Nc2ccc3c(c2)CCC3)o1 | 78* | -13 | -0.016 | x | 1.1 | 0.2
COc1ccccc1OC(=O)c1ccc(S(=O)(=O)N(C)C)cc1 | 36 | 52* | -0.25 | 5 | 0.5 | 0.6
Cc1cc2c3nonc3ccc2n1-c1ccccc1 | 18 | -1 | -1.5 | 0 | 1 | 0.8
Cc1cccc(Oc2coc3cc(OC(=O)c4cccs4)ccc3c2=O)c1 | 34 | -79 | -1.8 | 13 | 1.8 | 0.7
COc1cccc(C(=O)Nc2c3c(nn2-c2cccc(C)c2C)CS(=O)C3)c1OC (configuration not stated) | 13 | 14 | 1.8 | 0 | 0.9 | 0.9
CCOCCn1c(CN(Cc2ccccc2)Cc2ccccc2)nc2c1c(=O)n(C)c(=O)n2C | 76* | 94* | -2.5 | 1 | 0.1 | 0.2
COc1ccc(Cc2nnc3n2N=C(c2cc4ccccc4o2)CS3)cc1OC | x | x | 0.31 | 5 | x | x
FC(F)(F)c1nc(-c2ccncc2)ncc1-c1nnnn1-c1ccccc1 | 101* | 74* | 0.45 | 9 | 0.3 | 0
O=C1Nc2ccccc2OC1CC(=O)N1CCCC1 (configuration not stated) | 45 | 20 | 0.8 | x | 0.8 | 0.6
CC(=O)N=C1SC2CS(=O)(=O)CC2N1c1cccc(Cl)c1Cl (configuration not stated) | 11 | 66* | 0.23 | 7 | 0.3 | 0.9
CCOC(=O)c1cc2c(C(F)(F)F)cc(-c3cccnc3)nc2o1 | 12 | 17 | -0.45 | 9 | 0.8 | 0.9
CCC(C)c1c(O)nc(SCC(=O)c2ccccc2)[nH]c1=O (configuration not stated) | 13 | 54* | -2.1 | 10 | 0.5 | 0.9
O=C(CN1C(=O)c2cccc3cccc(c23)C1=O)N1CCCCCC1 | -9 | -4 | 0.0029 | 5 | 1 | 1.1
Cn1nnnc1SCC(=O)NCc1cccs1 | x | x | -0.019 | 11 | x | x
CCc1nnc(NC(=O)C2CCCN(S(=O)(=O)c3ccccc3)C2)s1 (configuration not stated) | 64* | 18 | -0.0083 | -1 | 0.8 | 0.4
Cc1cc(C)c(NC(=O)CC(C)(C)C)c(Cl)c1 | 2 | 3 | 0.7 | 5 | 1 | 1
SMILES | CYP2C19 inh | CYP2C9 inhib | Cav32 inh | HIV Rev-RRE inh | CYP2C9 activ | CYP2C19 activ
Cc1ccc(Nc2nc(N)nc(CN3CCN(Cc4ccc5c(c4)OCO5)CC3)n2)cc1 | 52* | 44 | -2.4 | 5 | 0.6 | 0.5
CCOC(=O)c1ccc2nc3c(cc2c1)CCS3 | 4 | 47 | -0.052 | 7 | 0.5 | 1
O=C(Nc1nnc(SCc2ccc(F)cc2)s1)C1Cc2ccccc2CN1C(=O)c1ccco1 (configuration not stated) | 29 | 49 | -5.7* | 5 | 0.5 | 0.7
N#Cc1c(N)nc(SCc2ccncc2)c(C#N)c1-c1cccs1 | 58* | 84* | -1.2 | x | 0.2 | 0.4
O=C(O)c1cnc(-c2ccccc2)nc1Sc1cccc(Cl)c1 | 6 | 40 | -6.3* | -2 | 0.6 | 0.9
COc1ccc(N2CCN(CC(=O)N3CCC(C)CC3)CC2)cc1 | 12 | 6 | 0.93 | -4 | 0.9 | 0.9
O=C1C=C(NCc2ccc(Cl)c(Cl)c2)C2(CCCCC2)O1 | 77* | 38 | -3.2 | 2 | 0.6 | 0.2
Cc1ccc(NC(=O)NNC(=O)Cn2nc(-c3ccccc3)c(-c3ccccc3)c(C#N)c2=O)cc1 | 24 | 57* | -7* | 7 | 0.4 | 0.8
CCC(C)(C)NC(=O)C(c1ccc(OC)cc1)N(Cc1cccs1)C(=O)CCC(=O)Nc1cc(C)on1 (configuration not stated) | x | x | -5.5* | 2 | x | x
CC(C)OCCCNc1ncc2c(n1)CC(c1ccc(N(C)C)cc1)CC2=O (configuration not stated) | 34 | 45 | 0.0083 | -6 | 0.5 | 0.7
O=C(OC(C(=O)NC1CCCC1)c1ccncc1)C1=Cc2ccccc2OC1 (configuration not stated) | 89* | 74* | 0.18 | 0 | 0.3 | 0.1
Cn1c(Cn2c(C(F)(F)F)nc3ccccc32)nc2ccccc21 | 27 | 4 | 0.16 | 1 | 1 | 0.7
CC(COc1ccccc1Cc1ccccc1)N1CCCCC1 (configuration not stated) | x | x | -2.9 | x | x | x
CC(C)(C)NC(=O)NC(=O)COC(=O)c1ccco1 | -5 | -11 | -0.017 | x | 1.1 | 1
CCCCN(CCCC)C(=S)N/N=C/c1c(C)[nH]n(-c2ccccc2)c1=O | 20 | 42 | 0.26 | -1 | 0.6 | 0.8
CO/N=C/c1ccc(N2CCN(C(=O)c3ccc(F)cc3)CC2)c([N+](=O)[O-])c1 | 39 | 42 | -0.11 | 6 | 0.6 | 0.6
Cc1cc(OCC(=O)NCCN2CCOCC2)cc(C)c1Br | 99* | -107 | -0.18 | 0 | 2.1* | 0
CC(C)C(=O)N1CCC2(CC1)Oc1ccc(Cl)cc1C(=O)C21CC(c2cccnc2)=NO1 (configuration not stated) | x | x | -0.77 | x | x | x
COc1ccc(NC(=O)CCc2nc(-c3ccc(C)cc3)no2)cc1Cl | 12 | 11 | -0.77 | 7 | 0.9 | 0.9
C#Cc1ccc([C@@H]2C=C(C(=O)OCC=C)O[C@H](OCCCCO)C2)cc1 | x | x | -0.59 | x | x | x
COC(=O)c1ccc(Sc2ccccc2NS(=O)(=O)c2ccc(NC(C)=O)cc2)nc1 | 61* | 80* | 0.72 | -1 | 0.2 | 0.4
CCN(CC)C(=O)c1sc(NC(=O)Cc2ccccc2)c(C#N)c1C | x | x | 0.35 | -1 | x | x
CN(C)c1ccc(CNn2cnnc2SCc2ccc(F)cc2)cc1 | 98* | 63* | -0.055 | 7 | 0.4 | 0
